The results in this text go back to ChEMBL document CHEMBL3785037, “Compound profiling and 3D-QSAR studies of hydrazone derivatives with activity against intracellular Trypanosoma cruzi” (Bioorg Med Chem, 2016).

Molecules are shown by their SMILES.

One data set has as its system Trypanosoma cruzi. Kind of data set: Antitrypanosomal activity against intracellular amastigotes stage of recombinant Trypanosoma cruzi Tulahuen expressing beta galactosidase infected in NIH/3T3 cells assessed as growth inhibition after 4 days by HTS-ready assay. The format is functional, organism-based. The following applies: NIH3T3, 96 h. The procedure, abridged:
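NIH-3T3 fibroblasts were mixed 1:1 with β-galactosidase-expressing Tulahuen trypomastigotes from LLC-MK2 culture supernatants, at 1x10^3 cells/well, onto pre-dispensed compounds (50 to 0.00085 μM, DMSO ≤0.5%). Cultures were held 4 days at 37 °C, 5% CO2. Resorufin-β-D-galactopyranoside (5 µM in PBS with Igepal) was added for 4 h at room temperature, and fluorescence was read at 531/595 nm. Untreated parasites served as negative control.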

Data set [1] in a line: Cytotoxicity against mouse NIH/3T3 cells after 4 days by CellTiter-Glo luminiscence assay. The format is cell-based, NIH3T3. Particulars: read-out: TC50. In short, it runs like this: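 Mouse embryonic fibroblasts were seeded at 1x10^3 cells/well onto pre-dispensed compounds (top concentration 100 μM) for 4 days at 37 °C, 5% CO2. Controls were 0.5% DMSO (100% viable) and amphotericin B 50 μM (100% toxicity). Viability was measured as ATP by CellTiter-Glo luminescence at room temperature. TC50 was obtained by nonlinear regression.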
(ATP-based viability assays read luminescence as a measure of living cells.)

A further data set concerns HepG2. Kind of data set: Cytotoxicity against human HepG2 cells 48 hrs by CellTiter-Glo luminiscence assay. Particulars: HepG2, 48 h, read-out: TC50 (the source's name). Format: functional. The procedure, abridged:
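Human hepatoma cells were plated at 3,000 cells/well onto pre-dispensed compounds, handled as for the fibroblast assay, and incubated 48 h at 37 °C, 5% CO2. ATP-based viability was read by CellTiter-Glo luminescence after room-temperature incubation. TC50 was obtained by nonlinear regression.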

Data set [2] is described as follows: Selectivity index, ratio of TC50 for mouse NIH/3T3 cells to IC50 for amastigotes stage of recombinant Trypanosoma cruzi Tulahuen expressing beta galactosidase infected in NIH/3T3 cells. Format: toxicity, cell-based. Particulars: read-out: Selectivity Index.

In the case of `O=[N+]([O-])c1cccc(-c2csc(N/N=C/c3ccccn3)n2)c1`, the IC50 in the data set with Trypanosoma cruzi (read-out: IC50) and with Trypanosoma cruzi (read-out: pIC50 (converted)) was 1620 nM in each case. Also, the CC50 at 96 h in data set [1] amounted to 38000 nM. Besides, the CC50 in the data set with HepG2 was above 100000 nM. Moreover, in data set [2], the selectivity ratio came out at 23.5.
Regarding `NC(=S)N/N=C/CSc1cccc(Cl)c1`, the IC50 in the data set on Trypanosoma cruzi (read-out: IC50) and with Trypanosoma cruzi (read-out: pIC50 (converted)) was 1780 nM in each case. For the same compound, the CC50 at 96 h in data set [1] is above 50100 nM. Further, the CC50 in the data set with HepG2 was above 100000 nM. Moreover, the selectivity ratio in data set [2] is 28.1.
As for `Clc1ccc(-c2csc(N/N=C/c3ccccn3)n2)cc1`, the IC50 in the data set on Trypanosoma cruzi (read-out: IC50) and in the data set with Trypanosoma cruzi (read-out: pIC50 (converted)) was 1860 nM in each case. Also, the CC50 at 96 h in data set [1] was above 50100 nM. In addition, the CC50 in the data set with HepG2 is above 100000 nM. For the same compound, the selectivity ratio in data set [2] came out at 26.9.
For `C(=N\Nc1nc(-c2ccccc2)cs1)/c1ccccn1`, the IC50 with Trypanosoma cruzi (read-out: IC50) and in the data set on Trypanosoma cruzi (read-out: pIC50 (converted)) was 2190 nM each time. For the same compound, in data set [1], the CC50 at 96 h came to 17000 nM. In the data set on HepG2, the CC50 is above 100000 nM.
Consider `C/C(=N\Nc1nc(-c2ccc(Cl)cc2Cl)cs1)c1ccccn1`, for which the IC50 in the data set with Trypanosoma cruzi (read-out: IC50) and in the data set with Trypanosoma cruzi (read-out: pIC50 (converted)) was 1550 nM each time. In addition, in data set [1], the CC50 at 96 h was found to be 2000 nM. In addition, the CC50 in the data set on HepG2 is above 100000 nM.
Regarding `Cc1ccccc1SC/C=N/NC(N)=S`, the IC50 with Trypanosoma cruzi (read-out: IC50) and with Trypanosoma cruzi (read-out: pIC50 (converted)) was 4900 nM throughout. Besides, the CC50 at 96 h in data set [1] is above 50100 nM. In the data set on HepG2, the CC50 is above 100000 nM.
